For assay [1], the system named is KB 3-1. The experiment in a line: Cytotoxicity against human KB3-1 cells after 68 hrs by MTT assay. The assay is classed as functional, cell-based. As to conditions: KB 3-1, 68 h. A digest of the protocol:
(§1)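 Cells grown in DMEM with 10% FBS and 1% P/S at 37 °C under 5% CO₂, trypsinized and seeded at ~5 × 10⁴ cells per well. Test drugs added after attachment at 0.1 to 100 μM. After 68 h, MTT (4 mg/mL) added for 4 h, supernatant discarded, formazan dissolved in DMSO, absorbance read at 570 nm. IC50 taken as concentration giving ~50% survival; mean ± SD of three independent experiments.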
(Formazan colour is commonly taken as a measure of viable cells.)

In assay [2] the test system is HEK293. The experiment in a line: Cytotoxicity against HEK293 cells after 68 hrs by MTT assay. The format is cell-based. As to conditions: Homo sapiens, HEK293, 68 h. The essentials:
as §1

The subject of assay [3] is MCF7. Briefly: Cytotoxicity against human MCF7 cells after 68 hrs by MTT assay. The assay is classed as functional, cell-based. As to conditions: MCF7, 68 h. A digest of the protocol:
as §1

Assay [4] relates to NCI-H460. Briefly: Cytotoxicity against human NCI-H460 cells after 68 hrs by MTT assay. The format is functional, cell-based. Particulars: NCI-H460, 68 h. The essentials: as §1

pIC50: −log10 of the molar value.

Usually pIC50 stands for the IC50 on a negative log10 scale, so that one unit is a factor of ten. Higher therefore signals a low IC50. As for `CCCCC/C=C\C/C=C\CCCCCCCC(=O)Oc1cc(/C=C\c2cc(OC)c(OC)c(OC)c2)ccc1OC`, the pIC50 was 7.70 in assay [1], 7.70 in assay [2], < 5.00 in assay [3] and 7.70 in assay [4].
As to `CC/C=C\C/C=C\C/C=C\CCCCCCCC(=O)Oc1cc(/C=C\c2cc(OC)c(OC)c(OC)c2)ccc1OC`, the pIC50 in assay [1] was 7.52; in assay [2], 7.64; in assay [3], < 5.00; in assay [4] it was 8.00.
For `CCCCCCCCCCCCCCCCCC(=O)Oc1cc(/C=C\c2cc(OC)c(OC)c(OC)c2)ccc1OC`, the pIC50 in assay [1] was 7.52; in assay [2] it was 7.52; in assay [3], 6.62; in assay [4], 7.52.
`CCCCC/C=C\C/C=C\CCCCCCCC(=O)Oc1cc(/C=C/c2cc(OC)c(OC)c(OC)c2)ccc1OC`: the pIC50 is 5.31 in assay [1], 5.59 in assay [2], < 5.00 in assay [3] and 5.62 in assay [4].
For the compound `CCCCCCCC/C=C\CCCCCCCC(=O)Oc1cc(/C=C\c2cc(OC)c(OC)c(OC)c2)ccc1OC`, the pIC50 in assay [1] was 7.52; in assay [2], 7.52; in assay [3], < 5.00; in assay [4], 6.51.
For `CCCCC/C=C\C/C=C\CCCCCCCC(=O)Oc1ccc(/C=C/c2cc(OC)c(OC)c(OC)c2)cc1OC`, the pIC50 in assay [1], in assay [2], in assay [3] and in assay [4] was < 4.00 in each case.
As for `CCCCCCCC/C=C\CCCCCCCC(=O)Oc1ccc(/C=C/c2cc(OC)c(OC)c(OC)c2)cc1OC`, the pIC50 in assay [1], in assay [2], in assay [3] and in assay [4] was < 4.00 in each case.
For `CC/C=C\C/C=C\C/C=C\CCCCCCCC(=O)Oc1cc(/C=C/c2cc(OC)c(OC)c(OC)c2)ccc1OC`, the pIC50 was 5.62 in assay [1], 5.62 in assay [2], < 5.00 in assay [3] and < 5.00 in assay [4].
Regarding `CCCCCCCCCCCCCCCCCC(=O)Oc1cc(/C=C/c2cc(OC)c(OC)c(OC)c2)ccc1OC`, the pIC50 was < 5.00 in assay [1], 5.54 in assay [2], < 5.00 in assay [3] and < 5.00 in assay [4].
Turning to `CC/C=C\C/C=C\C/C=C\CCCCCCCC(=O)Oc1ccc(/C=C/c2cc(OC)c(OC)c(OC)c2)cc1OC`, the pIC50 in assay [1], in assay [2], in assay [3] and in assay [4] was < 4.00 throughout.
As for `CCCCCCCCCCCCCCCCCC(=O)Oc1ccc(/C=C\c2cc(OC)c(OC)c(OC)c2)cc1OC`, the pIC50 in assay [1] is 5.51; in assay [2], 5.41; in assay [3], 5.11; in assay [4], < 5.00.
On to `CCCCCCCCCCCCCCCCCC(=O)Oc1ccc(/C=C/c2cc(OC)c(OC)c(OC)c2)cc1OC`, for which the pIC50 in assay [1], in assay [2], in assay [3] and in assay [4] was < 4.00 each time.
In the case of `COc1cc2c(c(OC)c1OC)-c1ccc(OC)c(=O)cc1[C@@H](NC(C)=O)CC2` [COLCHICINE], the pIC50 in assay [1] was 7.70; in assay [2], 7.70; in assay [3], 7.22; in assay [4] it was 7.22.
For the compound `COc1ccc(/C=C\c2cc(OC)c(OC)c(OC)c2)cc1O` [COMBRETASTATIN A4], the pIC50 in assay [1] was 8.00; in assay [2] it was 8.00; in assay [3], 7.05; in assay [4], 8.00.
Turning to `COc1ccc(/C=C/c2cc(OC)c(OC)c(OC)c2)cc1O` [E-COMBRETASTATIN A-4], the pIC50 is 7.00 in assay [1], 6.70 in assay [2], 6.96 in assay [3] and 6.60 in assay [4].

These data come from ChEMBL document CHEMBL4616646, “Synthesis and Cytotoxicity Studies of Stilbene Long-Chain Fatty Acid Conjugates” (J Nat Prod, 2020).
